Measured values published in ChEMBL document CHEMBL1140862, “Berberine analogues as a novel class of the low-density-lipoprotein receptor up-regulators: synthesis, structure-activity relationships, and cholesterol-lowering efficacy” (J Med Chem, 2009).

Tested on: HepG2
Assay: Induction of LDLR mRNA expression in human HepG2 cells after 12 hrs by RT-PCR assay relative to untreated control
Format: functional
Outline: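 HepG2 cells kept in RPMI-1640 with 10% FBS, moved 24 h before dosing to 10% LPDS, then at ~80% confluence to RPMI-1640 with 0.5% LPDS plus compound (5.0 µg/mL in table; concentrations as indicated in figure), 12 h, 37 °C. Total RNA reverse-transcribed, TaqMan real-time PCR, comparative CT method with GAPDH reference; fold of untreated cells (=1); mean of three experiments.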

Row | Structure (SMILES) | fold change (FC)
1 | COc1ccc2c(c1OC)C[N+]1(Cc3ccccc3)CCc3cc4c(cc3C1C2)OCO4.[Br-] (stereo not drawn) | 1.1
2 | CC[N+]12CCc3cc4c(cc3C1Cc1cc(OC)c(OC)cc1C2)OCO4.[Br-] (stereo not drawn) | 0.8
3 | CCC[N+]12CCc3cc4c(cc3C1Cc1cc(OC)c(OC)cc1C2)OCO4.[I-] (stereo not drawn) | 0.9
4 | CCOC(=O)C[N+]12CCc3cc4c(cc3C1Cc1cc(OC)c(OC)cc1C2)OCO4.[Br-] (stereo not drawn) | 1
5 | COc1cc2c(cc1OC)-c1cc3ccc(OC)c(OC)c3c[n+]1CC2.[I-] | 0.8
6 | COc1cc2c(cc1OC)CN1CCc3cc4c(cc3C1C2)OCO4 (stereo not drawn) | 1.3
7 | COc1cc2c(cc1OC)C[N+]1(C)CCc3cc4c(cc3C1C2)OCO4.[I-] (stereo not drawn) | 0.9
8 | CCC[N+]12CCc3cc4c(cc3C1Cc1ccc(OC)c(OC)c1C2)OCO4.[I-] (stereo not drawn) | 1.2
